Measured values taken from ChEMBL document CHEMBL3393008, “Identification of a novel orally bioavailable phosphodiesterase 10A (PDE10A) inhibitor with efficacy in animal models of schizophrenia” (J Med Chem, 2015).

How the values were obtained:
Format in all cases: ADME, organism-based
[1] = Oral bioavailability in rat at 10 mg/kg administered as single dose; settings: in vivo
[2] = Volume of distribution in rat; settings: in vivo
[3] = Drug level in rat brain at 10 mg/kg, sc after 1 hr; design: dose 10 mg/kg, route subcutaneous; settings: read-out: Drug uptake
Outline: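 Rats dosed 10 mg/kg sc; total brain level measured 1 h after dosing.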

bioavailability [1]: 45% | Vd [2]: 1.9 L/kg | concentration at 1 h [3]: 1210 ng/g
SMILES: COCCc1ccc(-c2c(C)nc3c(N4CCOCC4)nccn23)cn1
